DAGLB inhibitor = blocks human DAGLB lipase activity; Q8NCG7; HEK293T DAGLB membrane lysate, EnzChek fluorogenic substrate; inhibition, % at 5.17 µM; hit rate 0.059% among 340,000; in the data active means inhibition above about 34%;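 further: 0% = enzyme with vehicle and 100% = wells lacking enzyme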
Target sequence (Q8NCG7 whole entry, looked up): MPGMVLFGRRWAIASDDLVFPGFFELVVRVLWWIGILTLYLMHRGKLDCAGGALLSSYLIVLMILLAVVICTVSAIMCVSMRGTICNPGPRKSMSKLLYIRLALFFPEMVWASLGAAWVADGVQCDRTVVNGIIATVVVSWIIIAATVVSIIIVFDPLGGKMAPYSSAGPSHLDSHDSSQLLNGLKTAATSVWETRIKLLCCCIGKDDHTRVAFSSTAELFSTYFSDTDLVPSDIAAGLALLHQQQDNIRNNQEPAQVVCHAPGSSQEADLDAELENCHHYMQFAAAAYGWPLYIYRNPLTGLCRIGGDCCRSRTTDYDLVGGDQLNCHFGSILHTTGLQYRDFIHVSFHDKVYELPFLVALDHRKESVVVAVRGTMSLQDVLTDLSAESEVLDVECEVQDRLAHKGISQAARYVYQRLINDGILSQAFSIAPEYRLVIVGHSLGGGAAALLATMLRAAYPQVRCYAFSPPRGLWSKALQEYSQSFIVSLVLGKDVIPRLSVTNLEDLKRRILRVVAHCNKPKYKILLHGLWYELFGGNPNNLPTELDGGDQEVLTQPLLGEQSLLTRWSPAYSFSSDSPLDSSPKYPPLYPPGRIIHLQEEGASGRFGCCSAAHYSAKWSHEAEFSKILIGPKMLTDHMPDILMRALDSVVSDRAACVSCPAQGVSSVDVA
MT1-MMP act inh = blocks activation of human MT1-MMP; P50281; HT1080 RFP-PRO-GFP cells, GFP/RFP ratio fluorescence, overnight; percent of plate control window, DMSO zero; GFP/RFP ratio change, % at 20 µM; hit rate 0.061% among 360,000; AID 651647;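 active means GFP/RFP ratio change of at least 30% with cell ATP level not reduced by more than half and red fluorescence within 50% of control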
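system = RFP-PRO-GFP reporter HT1080 cells | dosing = 20 µM single dose, 1% DMSO | timing = overnight cell settling, then overnight compound exposure, 37 °C, 5% CO2 | read-out basis = GFP/RFP fluorescence ratio | controls = DMSO and RFP-L50D-GFP cell wells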
bovine MsrA act = bovine methionine sulfoxide reductase A activation | purified bovine MsrA, absorbance read-out | activation, % at 10.6 µM | hit rate 0.3% among 360,000; in the data active means activation above about 7.5%;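 further: 0% = vehicle and 100% = reference activator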
SKN-1 block = C. elegans SKN-1 inhibition; C. elegans VP596 Pgst-4::GFP/RFP ratio, acrylamide-induced, 24 h; inhibition, % at 21.8 µM; hit rate 0.49% among 360,000; AID 624304;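 active means interference check ratio from 0.5 to 1.5 plus GFP to RFP signal ratio inhibition reaching or exceeding a fixed threshold, cut at about 30% in these data, passing the limit was not always enough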
MsrA inhibitor = inhibits bovine methionine sulfoxide reductase A | purified bovine MsrA, absorbance read-out | inhibition, % at 15.5 µM | hit rate 0.75% among 360,000;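 further: 0% = vehicle wells with enzyme and 100% = reference inhibitor wells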
beta cell repl = MIN6 beta-cell proliferation induction; MIN6 cells proliferation, ATPlite luminescence, 48 h; cells starved in 0.2% serum; 100% = growth in 10% serum; proliferation, % at 10 µM; hit rate 0.29% among 330,000;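 active means compounds whose signal lies at least 3.5 SD above the mean of all wells on their plate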;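 further: 0% = DMSO-treated cells in low-serum medium and 100% = 10% serum control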
MsrA conf = confirmation of bovine MsrA inhibitors; shares compounds with MsrA inhibitor; purified bovine MsrA, absorbance read-out; inhibition, % at 15.5 µM; hit rate 41% among 2,300; AID 651822;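 further: coupled to thioredoxin reductase with NADPH and selenocystamine and DMSO as substrate; 0% = vehicle only and 100% = full effect of reference inhibitor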
An asterisk follows results filed as active; x = not tested or not shown; ! = not active in a repeat. Most compounds without a hit are left out; they make up all but 1.8% or so of the library. Unless noted, no stated cut-off is given here; in the data, active means inhibition above about 4.5%; inactive means the rest.

SMILES	DAGLB inhibitor	MT1-MMP act inh	bovine MsrA act	SKN-1 block	MsrA inhibitor	beta cell repl	MsrA conf
Cc1ccc(S(=O)(=O)NC2=C(N3CCN(c4ccccc4F)CC3)C(=O)c3ccccc3C2=O)cc1	5	9	-3	8	2	-5	x
C/C(=N\Nc1nnc2c3ccccc3n(C)c2n1)c1ccc(C)o1	0	4	-3	0	5.6*	2	2
COCCn1c(=O)[nH]c(=O)c2c1nc(-c1ccc(-c3ccc(Cl)cc3[N+](=O)[O-])o1)n2Cc1ccccc1	20	-1	-6	21	2	0	x
O=C(O)c1ccc(/C=N/NC(=O)c2ccc(NS(=O)(=O)c3cccs3)cc2)cc1	3	-4	-5	1	5.5*	1	5.5*
CCN(CC)c1ccc(C=Nc2ccc(C#N)cc2)c(O)c1	-2	-1	-14	-18	7.6*	-2	5.6*
Cc1cccc2nc(-c3ccccc3)c(-c3ccc(CN4CCC(n5cc(-c6ccccc6)[nH]c5=O)CC4)cc3)nc12	x	x	x	x	1	x	x
COc1ccc(N2CCN(C(=O)C3CCN(S(=O)(=O)c4ccc5c(c4)CC(C)N5C(=O)C4CC4)CC3)CC2)cc1 (stereo not drawn)	x	x	x	x	0	x	x
COc1ccc(N(CC(=O)NC2CCCCC2)C(=O)CNC(=O)c2ccco2)cc1	-2	3	-10	-16	-1	2	x
Cc1nc2ccccc2c(=O)n1/N=C/c1cn(-c2ccccc2)nc1-c1cccs1	-7	-1	-5	7	14*	-1	4.9*
[O-][n+]1ccccc1C(O)CSc1ccccc1 (stereo not drawn)	x	x	x	x	0	x	x
O=C(N[C@H](C(=O)N1CCC[C@H]1C(=O)NCCc1ccccc1Cl)C1CCCCC1)c1cccs1	x	x	x	x	0	x	x
Cc1cc2n(c(=O)c1C#N)CCCN2c1ccccc1	1	-5	-14	-14	6.1*	1	4.5*
N#C/C(=C/Nc1ccccc1C(=O)O)C(N)=O	-1	3	-9	-7	5.8*	-1	6.8*
N#CC1=C(N)Oc2cc(O)ccc2C1c1cccnc1 (stereo not drawn)	1	-111	-3	2	0	-2	x
O=C(N/N=C/c1ccncc1)c1cc2ccccc2o1	0	9	-3	-6	5.8*	-1	4
COc1ccc(C2=NS(=O)(=O)N(C)C(C(=O)N3CCN(C)CC3)=C2)cc1	0	1	-4	15	5.9*	4	3
COC(=O)c1ccc(S(=O)(=O)N2CCCN(Cc3cccc(Br)c3F)CC2)n1C	-5	-3	-1	13	15*	-4	11*
Cc1ccc(NC(=O)COC(=O)CCc2c(C)nc3ncnn3c2C)cc1	1	3	-1	11	1	-3	x
COc1ccc(Cl)cc1NC(=S)NCCSc1ccc(C)cc1	-2	3	0	6	0	-6	x
CC(C)C[C@H]1CNC(=O)C(=O)N1C[C@@H]1CCCN1C[C@H](Cc1ccccc1)N1C[C@H](CC(C)C)N(CC2CCCCC2)C(=O)C1=O	x	x	x	x	1	x	x
COc1ccc(N(C(=O)CNC(=O)c2ccco2)C(C(=O)NC2CCCC2)c2cccnc2)cc1 (stereo not drawn)	-2	-1	-2	-7	1	-1	x
CC1(C)CCCN(C(=O)c2coc(=O)c(Br)c2)C1	0	-6	1	5	4.9*	x	2
N#Cc1cc([N+](=O)[O-])cnc1NCC(O)CO (stereo not drawn)	1	3	-4	-5	5.4*	-3	5
Cc1ccc(NC(=O)N2CCC(NC(=O)c3cccc(F)c3)CC2)cc1	0	2	0	23	1	-1	x
COc1ccccc1Cc1c(C2CCCCC2)nc2c(C)cc(Br)cn12	x	x	x	x	1	x	x
SMILES	DAGLB inhibitor	MT1-MMP act inh	bovine MsrA act	SKN-1 block	MsrA inhibitor	beta cell repl	MsrA conf
Cc1c(C#N)c(N=CN(C)C)c(C(=O)c2ccccc2)n1-c1ccc(Br)cc1	-5	0	-9	3	5.3*	-1	7.3*
COC(=O)C1=C(C)N(Cc2cccc(C(F)(F)F)c2)C(=NCC2CC2)NC1c1ccccc1 (stereo not drawn)	x	x	x	x	-1	x	x
C[C@@H]1CN([C@@H](C)CO)C(=O)CCCn2cc(nn2)CO[C@H]1CN(C)C(=O)CCC(F)(F)F	x	x	x	x	0	x	x
COc1cc(OC)c2c(=O)c3c(C(=O)O)c(O)ccc3oc2c1	x	x	x	x	-1	x	x
COc1cc(/C=C(\C#N)C(=O)NCC2CCCO2)ccc1OCC(=O)O (stereo not drawn)	x	-1	-6	8	5.5*	7	4
N#C/C(=C(/O)c1ccco1)c1nc2ccccc2s1	-1	-1	-14	7	4.8*!	-3	4.6*
C[C@H]1CNC(=O)c2c(C(=O)N3CCN(c4ccccc4)CC3)ncn21	x	x	x	x	0	x	x
CC1(C(=O)NS(=O)(=O)c2ccccc2Cl)CCN1C(=O)CCc1cccs1 (stereo not drawn)	x	-1	-4	6	1	x	x
COc1cc(/C=N/Nc2ccc(S(N)(=O)=O)cc2)cc(OC)c1OC	1	7	-2	8	5.6*	0	6.3*
C=CCNC(=S)N1C[C@H]2CON(C)[C@H]2C[C@H]1c1ccccc1Br	x	x	x	x	0	x	x
CCC(C)NC(=O)c1cc2cc3ccc(OC)cc3nc2o1 (stereo not drawn)	-1	3	-5	15	5.0*	-5	5
C[C@@H]1CN([C@@H](C)CO)C(=O)CCCn2nncc2CO[C@H]1CN(C)CC1CC1	x	x	x	x	0	x	x
COc1ccc(/C=C2\SC(N)=NC2=O)cc1Br	0	-2	-6	1	4.7*	-2	4
CCN(CC)C1=CC(=[N+]2CCCC2)CC(C)(C)C1	-3	-15	-7	4	5.7*	-3	4
COc1cc([N+](=O)[O-])ccc1NC(=S)NNC(=O)c1ccc2c(c1)OCO2	19	2	2	26	4.7*	-6	3
CN(C)c1ccc(/C=N/NC(=O)c2ccccc2Cl)cc1	2	-4	-3	-5	6.3*	0	5.0*
Cc1ccc(S(=O)(=O)N2CCCCC2CCNC(=O)C(=O)NC2CCCC2)cc1 (stereo not drawn)	0	-9	0	3	0	-4	x
O=C(/C=C/c1ccccc1)/C=C/c1ccccc1	-1	1	-6	81*	4.9*	0	1
COc1ccccc1C=NNC(=O)c1ccncc1	-5	0	-3	-2	2	x	x
CCC(=O)N1CCc2cc(Br)cc(S(=O)(=O)N3CCC(C(=O)NC(C)C)CC3)c21	3	0	-4	-4	-1	-2	x
CCN1CCc2c(C#N)c(N3CCCCC3)nc(N3CCOCC3)c2C1	-2	-9	-6	-3	4.8*	1	2
Cc1ccc2oc3ccccc3c(=O)c2c1	-6	-1	0	21	1	x	x
CN1CCN(c2oc(-c3ccccc3F)nc2S(=O)(=O)c2ccc(Cl)cc2)CC1	0	-2	-8	4	x	4	x
CN(C)CCCN1C(=O)C(=O)/C(=C(/O)c2ccncc2)C1c1cccnc1 (stereo not drawn)	-1	-1	-1	8	6.6*	x	2

Compound activity deposited in PubChem BioAssay by several laboratories.
